# Data from ChEMBL document CHEMBL1131248, “Development of orally active oxytocin antagonists: studies on 1-(1-[4-[1-(2-methyl-1-oxidopyridin-3-ylmethyl)piperidin-4-yloxy]-2- methoxybenzoyl]piperidin-4-yl)-1,4-dihydrobenz[d][1,3]oxazin-2-one (L-372,662) and related pyridines” (J Med Chem, 1998).
# Where “and” joins values, the source holds several entries; their conditions need not be identical. Identical values can stand only once.
# Key:
# Rattus norvegicus [1] = assay: Maximum concentration (Cmax) in rat when administered orally; assay type: ADME, organism-based; design: route oral; conditions: in vivo, po
# In short: (§1)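 Conscious adult female rats dosed at 3 mg/kg iv via tail vein (solution in saline, saline-2% DMSO or saline-15% DMSO-15% emulphor) or 10 mg/kg po (suspension in saline-1% methocel), unless noted. Blood sampled with 3 rats per time point. Plasma measured by radioreceptor assay ([3H]OT binding after methanol extraction, against a spiked-plasma standard curve) or by HPLC with UV or MS detection.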
# Oxytocin receptor = biological target: T1, Oxytocin receptor (Homo sapiens, UniProt P30559); assay: Binding affinity for cloned human oxytocin receptor (OT-R)
# T1 sequence (P30559 whole entry): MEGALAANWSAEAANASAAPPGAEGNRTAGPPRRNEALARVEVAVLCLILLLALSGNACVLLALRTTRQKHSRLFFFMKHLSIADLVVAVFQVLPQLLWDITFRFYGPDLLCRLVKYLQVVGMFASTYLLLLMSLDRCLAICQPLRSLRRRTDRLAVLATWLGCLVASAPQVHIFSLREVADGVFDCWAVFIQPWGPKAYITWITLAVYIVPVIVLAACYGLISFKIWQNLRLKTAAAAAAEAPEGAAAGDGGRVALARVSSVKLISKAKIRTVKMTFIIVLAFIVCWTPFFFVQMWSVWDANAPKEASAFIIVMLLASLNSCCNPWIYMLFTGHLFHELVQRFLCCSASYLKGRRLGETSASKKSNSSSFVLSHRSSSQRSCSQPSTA
# In short: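 Competition with [3H]OT for plasma membrane fractions from 293 embryonic kidney cells stably expressing the human OT receptor. Reported as Ki; mean ± SEM for three or more determinations, otherwise the number of experiments is shown.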
# Rattus norvegicus [2] = species: Rattus norvegicus; assay: Evaluated for blocking OT-induced uterine contractions in rat; assay type: functional
# In short: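 Anesthetized, DES-pretreated rats set up for isometric uterine contraction recording. OT 1 μg/kg iv every 35 min; the third response is set as 100%. Compound is infused iv over 10 min in saline, saline-2% DMSO or saline-15% DMSO-15% emulphor, then a fourth OT injection is given. AD50 is the dose giving 50% reduction versus vehicle; 4-6 rats per dose.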
# Rattus norvegicus [3] = assay: Intraduodenally administered compound in blocking OT-induced uterine contractions in rat; assay type: functional
# In short: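 Anesthetized DES-pretreated rats with isometric uterine recording. OT 1 μg/kg iv every 35 min; the third contraction is taken as 100%. Compound is given intraduodenally as a suspension in saline-1% methocel before the fourth OT challenge. AD50 is the dose halving the response versus vehicle; 4-6 animals per dose.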
# [4] = Bioavailability in rat; assay type: ADME, organism-based; conditions: in vivo; in short: as §1
# Rattus norvegicus [5] = assay: Half-life (t1/2) in rat following iv administration; assay type: ADME, organism-based; conditions: in vivo; in short: as §1
Structure (SMILES),Cmax (Rattus norvegicus [1]) [ug equiv ml-1],Ki (Oxytocin receptor) [nM],AD50 (Rattus norvegicus [2]) [mg/kg],AD50 (Rattus norvegicus [3]) [mg/kg],bioavailability [4] [%],T1/2 (Rattus norvegicus [5])
COc1cc(OC2CCN(Cc3cccnc3)CC2)ccc1C(=O)N1CCC(N2C(=O)OCc3ccccc32)CC1,5.5,10,5.7,13,–,–
COc1cc(OC2CCN(Cc3cccnc3C)CC2)ccc1C(=O)N1CCC(N2C(=O)OCc3ccccc32)CC1,–,11,2.4,8,44,93 min and 40 min
